{"source": "ChEMBL document CHEMBL3272163", "about": "“Synthesis and antiinflammatory activity of some 2-substituted 4- and 7-benzoxazoleacetic and alpha-methylacetic acids” (J Med Chem, 1977)", "key": {"Rattus norvegicus [1]": {"tested_on": "Rattus norvegicus", "assay": "Antiinflammatory activity in rat assessed as carrageenan-induced foot edema at 2 x 100 mg/kg, po relative to control", "format": "functional", "method_in_brief": "(§1)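 Rats were given carrageenan-induced foot edema by the Winter et al. method, modified as described in the paper's ref 1. Compound was dosed orally twice (dose × 2). The read-out was percent reduction of swelling relative to untreated controls, with significance given as p values.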"}, "[2]": {"assay": "Dissociation constant, pKa of the compound in 75% EtOH", "format": "physicochemical", "method_in_brief": "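pKa was determined in 75% EtOH, and values are reported to ±0.025.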"}, "[3]": {"assay": "Toxicity in po dosed mouse", "format": "organism-based", "settings": "in vivo", "method_in_brief": "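Approximate LD50 in mice after oral dosing, in mg/kg.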"}, "[4]": {"assay": "Octanol-water partition coefficient, P of the compound"}, "Rattus norvegicus [5]": {"tested_on": "Rattus norvegicus", "assay": "Antiinflammatory activity in rat assessed as carrageenan-induced foot edema at 2 x 50 mg/kg, po relative to control", "format": "functional", "method_in_brief": "as §1"}, "Rattus norvegicus [6]": {"tested_on": "Rattus norvegicus", "assay": "Antiinflammatory activity in rat assessed as carrageenan-induced foot edema at 2 x 33 mg/kg, po relative to control", "format": "functional", "method_in_brief": "as §1"}}}
{"compound": "O=C(O)Cc1cccc2oc(-c3ccccc3)nc12", "values": [{"measurement": "Activity", "setting": "Rattus norvegicus [1]", "result": 28, "unit": "%"}, {"measurement": "pKa", "setting": "[2]", "result": 6.3}, {"measurement": "LD50", "setting": "[3]", "result": 400, "unit": "mg/kg"}, {"measurement": "P", "setting": "[4]", "result": 1.03}]}
{"compound": "O=C(O)Cc1cccc2oc(-c3ccc(Cl)cc3)nc12", "values": [{"measurement": "Activity", "setting": "Rattus norvegicus [1]", "result": 8, "unit": "%"}, {"measurement": "pKa", "setting": "[2]", "result": 6.1}, {"measurement": "LD50", "setting": "[3]", "result": 600, "unit": "mg/kg"}, {"measurement": "P", "setting": "[4]", "result": 9.28}]}
{"compound": "CC(C(=O)O)c1cccc2oc(-c3ccccc3)nc12", "note": "(configuration not stated)", "values": [{"measurement": "Activity", "setting": "Rattus norvegicus [5]", "result": 1, "unit": "%"}, {"measurement": "P", "setting": "[4]", "result": 6.93}]}
{"compound": "C/C(=C1/SC(=S)NC1=O)c1cccc2oc(-c3ccccc3)nc12", "values": [{"measurement": "Activity", "setting": "Rattus norvegicus [1]", "result": 9, "unit": "%"}, {"measurement": "LD50", "setting": "[3]", "result": "> 1600", "unit": "mg/kg"}]}
{"compound": "CC(C(=O)O)c1cccc2nc(-c3ccccc3)oc12", "note": "(configuration not stated)", "values": [{"measurement": "Activity", "setting": "Rattus norvegicus [1]", "result": 44, "unit": "%"}, {"measurement": "Activity", "setting": "Rattus norvegicus [5]", "result": 26, "unit": "%"}, {"measurement": "pKa", "setting": "[2]", "result": 6.2}, {"measurement": "LD50", "setting": "[3]", "result": 1200, "unit": "mg/kg"}, {"measurement": "P", "setting": "[4]", "result": 3.66}]}
{"compound": "CC(C(=O)O)c1cccc2nc(-c3ccc(Cl)cc3)oc12", "note": "(configuration not stated)", "values": [{"measurement": "Activity", "setting": "Rattus norvegicus [1]", "result": 16, "unit": "%"}, {"measurement": "pKa", "setting": "[2]", "result": 6.25}, {"measurement": "LD50", "setting": "[3]", "result": 1200, "unit": "mg/kg"}]}
{"compound": "Cc1ccc(-c2nc3cccc(C(C)C(=O)O)c3o2)cc1", "note": "(configuration not stated)", "values": [{"measurement": "Activity", "setting": "Rattus norvegicus [1]", "result": 10, "unit": "%"}, {"measurement": "pKa", "setting": "[2]", "result": 6.2}, {"measurement": "LD50", "setting": "[3]", "result": "> 1600", "unit": "mg/kg"}, {"measurement": "P", "setting": "[4]", "result": 8.94}]}
{"compound": "C[C@]12CCC(=O)C=C1CC[C@@H]1[C@@H]2[C@@H](O)C[C@@]2(C)[C@H]1CC[C@]2(O)C(=O)CO", "note": "[HYDROCORTISONE]", "values": [{"measurement": "Activity", "setting": "Rattus norvegicus [5]", "result": 33, "unit": "%"}]}
{"compound": "CCCCC1C(=O)N(c2ccccc2)N(c2ccccc2)C1=O", "note": "[PHENYLBUTAZONE]", "values": [{"measurement": "Activity", "setting": "Rattus norvegicus [5]", "result": 59, "unit": "%"}, {"measurement": "Activity", "setting": "Rattus norvegicus [6]", "result": 52, "unit": "%"}]}
